ChEMBL document CHEMBL1811915, “Discovery of new chromone containing sulfonamides as potent inhibitors of bovine cytosolic carbonic anhydrase” (Bioorg Med Chem, 2011)

Columns and labels:
Bos taurus = organism: Bos taurus; test: Inhibition of bovine carbonic anhydrase assessed as formation of p-nitrophenol from p-nitrophenyl acetate substrate at 0.5 mM after 30 mins by spectrophotometric method
Outline: (§1)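 Bovine cytosolic CA (CA-I plus CA-II mix, 98.9% pure), 0.35 U/well, in 50 mM Tris–sulfate pH 7.6 with 0.1 mM ZnCl₂. Compound in DMSO is pre-incubated with enzyme for 10 min at 25 °C and pre-read at 348 nm. p-Nitrophenyl acetate is added to 0.6 mM final, then read at 348 nm after 30 min at 25 °C. Percent inhibition is relative to DMSO control; mean of three independent experiments ± sem.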

[1] = Inhibition of bovine carbonic anhydrase assessed as formation of p-nitrophenol from p-nitrophenyl acetate substrate after 30 mins by spectrophotometric method; design: species or system Bos taurus; outline: as §1

Row | SMILES | inhibition (Bos taurus) [%] | IC50 [1] [µmol] | Ki [1] [µM]
1 | CCOC1Oc2ccc(F)cc2C(=O)/C1=C\Nc1cccc(S(N)(=O)=O)c1 (centres undefined) | 66.8 | 11.37 | –
2 | CCOC1Oc2ccccc2C(=O)/C1=C\Nc1cccc(S(N)(=O)=O)c1 (centres undefined) | 67.6 | 17.72 | –
3 | CS(N)(=O)=O [METHANESULFONAMIDE] | – | – | 100
4 | CCOC1Oc2ccc(Br)cc2C(=O)/C1=C\Nc1cccc(S(N)(=O)=O)c1 (centres undefined) | 68.8 | 18.27 | –
5 | CCOC1Oc2ccccc2C(=O)/C1=C\Nc1ccc(S(N)(=O)=O)cc1 (centres undefined) | 64 | 19.21 | –
6 | CCOC1Oc2ccc(CC)cc2C(=O)/C1=C\Nc1cccc(S(N)(=O)=O)c1 (centres undefined) | 65.3 | 11.71 | –
7 | CCOC1Oc2c(Br)cc(Br)cc2C(=O)/C1=C\Nc1ccc(S(N)(=O)=O)cc1 (centres undefined) | 67.3 | 21.12 | –
8 | CCOC1Oc2ccc(Br)cc2C(=O)/C1=C\Nc1ccc(S(N)(=O)=O)cc1 (centres undefined) | 65.2 | 16.12 | –
9 | CCOC1Oc2c(Br)cc(Br)cc2C(=O)/C1=C\Nc1cccc(S(N)(=O)=O)c1 (centres undefined) | 61.2 | 29.12 | –
10 | NS(=O)(=O)C(F)(F)F [TRIFLUOROMETHANESULFONAMIDE] | – | – | 0.002
11 | CCOC1Oc2ccc(F)cc2C(=O)/C1=C\Nc1ccc(S(N)(=O)=O)cc1 (centres undefined) | 71.2 | 4.31 | –
12 | CC(=O)Nc1nnc(S(N)(=O)=O)s1 [ACETAZOLAMIDE] | 91.3 | 1.13 | –
13 | CCOC1Oc2ccc(CC)cc2C(=O)/C1=C\Nc1ccc(S(N)(=O)=O)cc1 (centres undefined) | 69.7 | 16.63 | –
